Here are results for five compounds from publication PMC6648324 (ACS Omega, 2019).

Molecules are shown by their SMILES. “And” between values parts separate entries of the source, which are not always exact repeats. Equal values may be shown once. Read-outs that look alike come from different tables or passages of the source.

For data set [1] the following is noted: cited from earlier work.
Data set [2] in a line: Cyclic voltammetry in DMSO. Type of data set: physicochemical. Particulars: 200 mV s^–1. A digest of the protocol:
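Flavone at ~2−2.5 mM in DMSO with 0.1 M n-Bu4NPF6 under Ar at 25 °C. Three-electrode cell: polished glassy carbon disk (0.07 cm2) working electrode, Pt wire counter, KCl(3 M)/Ag/AgCl reference (+210 mV vs NHE). Sweep rates 50 mV s−1 to 6 V s−1; peak potentials read at 200 mV s−1. E1/2 taken from the […] reduction wave.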

A short description of data set [3]: Diffusion-ordered spectroscopy NMR. Type of data set: physicochemical.
For data set [4] the following is noted: CH3OH/H2O (80/20 w/w); I = 0.1 M (NEt4ClO4); 25.0(2) °C; [H^+] = 10^–2 M; cited from earlier work.
A short description of data set [5]: Stability of the flavone toward oxidation during the kinetic measurements. Type of data set: physicochemical. Particulars: acidic conditions; CH3OH/H2O (80/20 w/w).
A short description of data set [6]: UV–vis absorption spectrophotometric titrations versus pH. Type of data set: physicochemical. As to conditions: CH3OH/H2O (80/20 w/w); I = 0.1 M (NEt4ClO4); T = 25.0(2) °C. In a few lines:
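Flavone at 10−5−10−4 M in CH3OH/H2O was acidified, then titrated with base over 2 < pH < 12, with full equilibration after each addition. Spectra taken through a quartz immersion probe (l = 1 cm). Specfit analysis gave the 6-OH protonation constants and the spectra of the protonated species.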

Data set [7] can be described thus: Spectrophotometric titrations with FeNTA at pH 7.4. The data set is classed as physicochemical. As to conditions: CH3OH/H2O (80/20 w/w), pH = 7.4 (HEPES), I = 0.1 M, 25.0(2) °C, nc = no complexation. A digest of the protocol: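 FeNTA made fresh from Fe(III) and solid NTA (~1:1, slight NTA excess) with a few drops of HClO4, then brought to pH 7.4 with 0.1 M HEPES. Flavone (stock ~10−5 M range) in 0.1 M HEPES pH 7.4 CH3OH/H2O was titrated with FeNTA. UV-vis spectra recorded at 25.0(2) °C, l = 1 cm. Constants fitted with Specfit. Ternary complexes checked by negative-mode ESI-MS.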

As to `O=c1cc(-c2ccccc2)oc2cccc(O)c12` [5-OH-flavone], the “pKa (5-OH)” value was 11.34 in data set [1] (CH3OH/water 1/1 w/w) and 11.44 in data set [1] (dioxane/water 1/1 w/w).
Turning to `O=c1cc(-c2ccccc2)oc2ccccc12` [F, 2-phenyl-chromone, reference compound], the “E1/2 of the quasireversible signal (carbonyl)” value in data set [2] is −1.59 V/KCl(3 M)/Ag/AgCl.
With `COc1ccc(-c2cc(=O)c3c(O)c(O)c(OC)cc3o2)cc1` [FOMe, ladanein], the “D0, diffusion coefficient” value in data set [3] is listed as 2.34 × 10^–6 cm^2 s^–1. Besides, the “log K*FFe, conditional stability constant of the ferric complex” value (“log K*FFe” for short) in data set [4] is on record as 6.0(3). In addition, the “stability of the free ligand in the absence of Fe(III)” value in data set [5] is “remained unaltered over a long period”. Moreover, the “E1/2 of the quasireversible signal (carbonyl)” value in data set [2] was −1.93 V/KCl(3 M)/Ag/AgCl. Moreover, the “log K^h (±σ), protonation constant (6-OH group)” value in data set [6] is 10.33(5). Further, the “log K*L·FeNTA (3σ), stability constant of the ferric NTA complex” value was 4.7(4) in data set [7]; 4.7(4) and 4.9(6) in data set [7] (listed as FOMe/ladanein).
With `O=c1cc(-c2ccc(O)cc2)oc2cc(O)cc(O)c12` [apigenin], the “log K*FFe” value in data set [4] is on record as 5.5(1).
With `COc1ccc(-c2cc(=O)c3c(O)c(OC)c(OC)cc3o2)cc1` [salvigenin, reference compound], the “log K*FFe” value in data set [4] is given as 5.8(2). Further, the “log K*L·FeNTA (3σ), stability constant of the ferric NTA complex” value in data set [7] is 5.8(7).
